Laboratory results taken from ChEMBL document CHEMBL1122970, “Synthesis and antitumor and antiviral activities of a series of 1-beta-D-ribofuranosyl-5-halocytosine (5-halocytidine) cyclic 3',5'-monophosphates” (1985).
“And” between values parts separate entries of the source, which are not always exact repeats. Equal values may be shown once. The source made the active and inactive calls. The calls are words filed in the database; no cut-off is given here.

How the values were obtained:
Coxsackievirus B1 [1] = assay: Antiviral activity against Coxsackie B1 strain HA 201468 was evaluated in african green monkey kidney; type: functional
Procedure, shortened: (§1)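 Confluent Vero monolayers (4 × 10⁴ cells/well, EMEM with 10% heat-inactivated newborn bovine serum, 24 h at 37 °C, 5% CO₂) were infected per well with Cox B1 200, Reo 3 470 or VSV 2 TCID₅₀ units. After 30 min adsorption, compound was added at seven 0.5-log steps, final 5 × 10⁻⁶ to 5 × 10⁻³ M, in duplicate wells. CPE was scored microscopically 0–4 at 72 h to give VR, and ED₅₀ was checked on crystal-violet-stained plates.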

Coxsackievirus B1 [2] = assay: In vitro antiviral activity against Coxsackie B1 strain HA 201468 was evaluated in african green monkey kidney; type: functional; procedure, shortened: as §1
Human alphaherpesvirus 1 [3] = assay: Antiviral activity against Herpes simplex virus -1 strain KOS was evaluated in african green monkey kidney; type: functional
Human alphaherpesvirus 2 [4] = assay: In vitro antiviral activity against Herpes simplex virus -2 strain MS was evaluated in african green monkey kidney; type: functional
Human alphaherpesvirus 1 [5] = assay: In vitro antiviral activity against Herpes simplex virus -1 strain KOS was evaluated in african green monkey kidney; type: functional
Human alphaherpesvirus 2 [6] = assay: Antiviral activity against Herpes simplex virus -2 strain MS was evaluated in african green monkey kidney; type: functional
L1210 [7] = assay: In vitro antitumor activity against L1210 cell line in mice; B indicates inactive at 10e-1 mmol/L; type: functional, cell-based; conditions: Mus musculus
Procedure, shortened: (§2)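 Cells at 1 × 10⁶ cells/mL were incubated with filter-sterilized compound in growth medium, in duplicate, at log concentrations from 1 × 10⁻⁹ to 1 × 10⁻⁴ M. After 48 h at 37 °C, Coulter counts were taken and growth was expressed as a percentage of untreated controls. ID₅₀ is the concentration giving 50% growth inhibition.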

P388 [8] = assay: In vitro antitumor activity against P388 cell line in mice; B indicates inactive at 10e-1 mmol/L; type: functional, cell-based; conditions: Mus musculus; procedure, shortened: as §2
Human respirovirus 3 [9] = assay: In vitro antiviral activity against Para influenza virus type 3 strain C243 was evaluated in african green monkey kidney; type: functional
[10] = test system: Mammalian orthoreovirus 3; assay: Antiviral activity against Reovirus type 3 strain Abney was evaluated in african green monkey kidney; type: functional; procedure, shortened: as §1
[11] = test system: Mammalian orthoreovirus 3; assay: In vitro antiviral activity against Reovirus type 3 strain Abney was evaluated in african green monkey kidney; type: functional; procedure, shortened: as §1
[12] = test system: Vesicular stomatitis virus; assay: Antiviral activity against Vesicular stomatitis virus strain indiana was evaluated in african green monkey kidney; type: functional; procedure, shortened: as §1
[13] = test system: Vesicular stomatitis virus; assay: In vitro antiviral activity against Vesicular stomatitis virus strain indiana was evaluated in african green monkey kidney; type: functional; procedure, shortened: as §1
Vero = assay: In vitro cytotoxicity against Vero cells.; type: functional, Chlorocebus sabaeus
Vaccinia virus [14] = assay: Antiviral activity against Vaccinia virus strain Elstree was evaluated in african green monkey kidney; type: functional, Orthopoxvirus vaccinia
Vaccinia virus [15] = assay: In vitro antiviral activity against Vaccinia virus strain Elstree was evaluated in african green monkey kidney; type: functional, Orthopoxvirus vaccinia
Human respirovirus 3 [16] = assay: Antiviral activity against Para influenza virus type 3 strain C243 was evaluated in african green monkey kidney; type: functional
L1210 [17] = assay: In vitro antitumor activity against L1210 cell line in mice.; type: functional, Mus musculus; procedure, shortened: as §2
P388 [18] = assay: In vitro antitumor activity against P388 cell line in mice.; type: functional, Mus musculus; procedure, shortened: as §2
Human alphaherpesvirus 1 [19] = assay: Antiviral activity against Herpes simplex virus -1 strain MS was evaluated in african green monkey kidney; type: functional

Row | Structure (SMILES) | ED50 (Coxsackievirus B1 [1]) | Virus rating (Coxsackievirus B1 [2]) | ED50 (Human alphaherpesvirus 1 [3]) | Virus rating (Human alphaherpesvirus 2 [4]) | Virus rating (Human alphaherpesvirus 1 [5]) | ED50 (Human alphaherpesvirus 2 [6]) | ID50 (L1210 [7]) | ID50 (P388 [8]) | Virus rating (Human respirovirus 3 [9]) | ED50 [10] | Virus rating [11] | ED50 [12] | Virus rating [13] | Cytotoxicity (Vero) | ED50 (Vaccinia virus [14]) | Virus rating (Vaccinia virus [15]) | ED50 (Human respirovirus 3 [16]) | ID50 (L1210 [17]) | ID50 (P388 [18]) | ED50 (Human alphaherpesvirus 1 [19])
1 | N.Nc1nc(=O)n([C@@H]2O[C@@H]3CO[PH](O)(O)O[C@H]3[C@H]2O)cc1Br | > 5000 µM | 0 | > 5000 µM | 0.2 | 0.1 | 5000 µM | inactive | inactive | 0 | > 5000 µM | 0 | > 5000 µM | 0 | 2 mM l-1 and 5 mM l-1 | 5000 µM | 0.1 | > 5000 µM | – | – | –
2 | N.Nc1nc(=O)n([C@@H]2O[C@@H]3CO[PH](O)(O)O[C@H]3[C@H]2O)cc1F | > 5000 µM | 0 | 220 µM | 0.9 | 0.6 | 92 µM | – | – | 0.1 | > 5000 µM | 0 | 5000 µM | 0.2 | 0.2 mM l-1 and 0.5 mM l-1 | 290 µM | 0.6 | > 5000 µM | 0.31 µM | 0.31 µM | –
3 | Nc1nc(=O)n([C@@H]2O[C@H](COP(=O)(O)O)[C@@H](O)[C@H]2O)cc1F | – | – | – | 2 | 1.2 | < 0.5 µM | – | – | 1 | – | – | – | – | – | 9e-05 µM | 1.4 | 20 µM | 3.4 µM | 3.1 µM | 20 µM
4 | N.Nc1nc(=O)n([C@@H]2O[C@@H]3CO[PH](O)(O)O[C@H]3[C@H]2O)cc1Cl | > 5000 µM | 0 | > 5000 µM | 0.1 | 0 | > 5000 µM | inactive | inactive | 0 | > 5000 µM | 0 | > 5000 µM | 0 | 5 mM | > 5000 µM | 0 | > 5000 µM | – | – | –
5 | Cl.Nc1nc(=O)n([C@@H]2O[C@H](CO)[C@@H](O)[C@H]2O)cc1F | – | – | 20 µM | 2.1 | 1 | < 0.5 µM | – | – | 0.8 | – | – | – | – | – | 5e-05 µM | 1.3 | 130 µM | 2.6 µM | 3 µM | –
6 | N.Nc1nc(=O)n([C@@H]2O[C@@H]3CO[PH](O)(O)O[C@H]3[C@H]2O)cc1I | > 5000 µM | 0 | > 5000 µM | 0 | 0 | > 5000 µM | inactive | inactive | 0 | > 5000 µM | 0 | > 5000 µM | 0.2 | 2 mM l-1 and 5 mM l-1 | > 5000 µM | 0 | > 5000 µM | – | – | –
7 | Nc1ccn([C@@H]2O[C@H](CO)[C@@H](O)[C@@H]2O)c(=O)n1 [CYTARABINE] | – | – | 0.34 µM | 2.7 | 2.7 | 1.1 µM | – | – | 0 | – | – | – | – | 0.0005 mM | 0.34 µM | 2.8 | > 500 µM | 2.5 µM | 1.2 µM | –
8 | Nc1nc(=O)[nH]cc1F [FLUCYTOSINE] | – | – | > 5000 µM | 0.5 | 0 | > 5000 µM | inactive | inactive | 0.4 | – | – | – | – | 5 mM | > 5000 µM | 0 | > 5000 µM | – | – | –
